In ChEMBL document CHEMBL1649090, “Discovery of (7R)-14-cyclohexyl-7-{[2-(dimethylamino)ethyl](methyl) amino}-7,8-dihydro-6H-indolo[1,2-e][1,5]benzoxazocine-11-carboxylic acid (MK-3281), a potent and orally bioavailable finger-loop inhibitor of the hepatitis C virus NS5B polymerase” (J Med Chem, 2011):
pEC50, pIC50: −log10 of the molar value.

Tests used:
Hepatitis C virus [1] = experiment: Inhibition of HCV1b NS5B delta21 polymerase after 1 hr; format: single protein, Hepatitis C virus subtype 1b
How it was run: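 Enzyme inhibition IC50 measured on genotype 1b HCV NS5B polymerase truncated by 21 C-terminal residues (ΔC21).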

Hepatitis C virus [2] = experiment: Antiviral activity against HCV1b infected in human Huh-7 cells assessed as inhibition of viral RNA replication after 96 hrs by ELISA assay in presence of 10% fetal calf serum; format: functional, organism-based, Hepacivirus hominis; conditions: genotype 1b, Huh-7, 96 h
[3] = Fraction unbound in human plasma; format: ADME, cell-free
Hepatitis C virus [4] = experiment: Ratio of EC50 for HCV1b to EC50 for HCV1b in presence of 50% normal human serum; format: functional, Hepacivirus hominis, genotype 1b
Hepatitis C virus [5] = experiment: Antiviral activity against HCV1b infected in human Huh-7 cells assessed as inhibition of viral RNA replication after 96 hrs by ELISA assay in presence of 50% normal human serum; format: functional, organism-based, Hepacivirus hominis; conditions: genotype 1b, Huh-7, 96 h
[6] = Ratio of drug level in liver to plasma in Sprague-Dawley rat liver at 3 mg/kg, po after 6 hrs; format: ADME, organism-based; design: dose 3 mg/kg, route oral
How it was run: (§1)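 Sprague-Dawley rats (n = 3) received the compound as its TFA salt in DMSO/PEG400/water 20%/60%/20%, as a single iv dose of 3 mg/kg or a single oral dose of 3 mg/kg. Liver tissue and plasma concentrations were measured 6 h after the oral dose.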

[7] = Intrinsic clearance in human liver microsomes assessed per mg of protein; format: ADME, Microsome
[8] = Volume of distribution in Sprague-Dawley rat at 3 mg/kg, iv; format: ADME, organism-based; design: dose 3 mg/kg, route intravenous; conditions: in vivo
How it was run: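 Sprague-Dawley rats (n = 3) received a single 3 mg/kg iv dose, given as the TFA salt, in DMSO/PEG400/water 20%/60%/20%. Plasma clearance, half-life and volume of distribution were derived.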

[9] = Clearance in Sprague-Dawley rat at 3 mg/kg, iv; format: ADME, organism-based; design: dose 3 mg/kg, route intravenous; conditions: in vivo; how it was run: as §1
[10] = AUC in Sprague-Dawley rat at 3 mg/kg, po; format: ADME, organism-based; design: dose 3 mg/kg, route oral; conditions: plasma
How it was run: (§2)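 Single-dose rat PK with the compound given as its TFA salt to Sprague-Dawley rats (n = 3) in DMSO/PEG400/water 20%/60%/20%. Dosing was 3 mg/kg iv and 3 mg/kg po.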

[11] = Cmax in Sprague-Dawley rat at 3 mg/kg, po; format: ADME, organism-based; design: dose 3 mg/kg, route oral; conditions: in vivo; how it was run: as §1
[12] = Drug level in Sprague-Dawley rat liver at 3 mg/kg, po after 6 hrs; format: ADME, organism-based; design: dose 3 mg/kg, route oral; conditions: read-out: Drug uptake; how it was run: as §1
[13] = Intrinsic clearance in dog liver microsomes assessed per mg of protein; format: ADME, Canis lupus familiaris, Microsome
[14] = Half life in Sprague-Dawley rat at 3 mg/kg, iv; format: ADME, organism-based; design: dose 3 mg/kg, route intravenous; conditions: in vivo; how it was run: as §1
[15] = Intrinsic clearance in rat liver microsomes assessed per mg of protein; format: ADME, Microsome
[16] = Oral bioavailability in Sprague-Dawley rat at 3 mg/kg; format: ADME, organism-based; conditions: in vivo; how it was run: as §2

CC(C)N1CC[C@H](N2CCn3c(c(C4CCCCC4)c4sc(C(=O)O)cc43)-c3ccccc3C2)C1 gave a pIC50 (Hepatitis C virus [1]) of 7.72 and a pEC50 (Hepatitis C virus [2]) of 6.82.
Molecule O=C(O)c1ccc2c(C3CCCCC3)c3n(c2c1)CCCOc1ccccc1-3 has a pIC50 (Hepatitis C virus [1]) of 7.38 and a pEC50 (Hepatitis C virus [2]) of 5.56.
With CN(C)CC(=O)N(C)C1COc2ccccc2-c2c(C3CCCCC3)c3ccc(C(=O)O)cc3n2C1 (stereo not drawn) the fraction unbound [3] was 0.005, the pIC50 (Hepatitis C virus [1]) was 7.51 and the pEC50 (Hepatitis C virus [2]) was 7.14. The “Ratio EC50” value (Hepatitis C virus [4]) was 10 and the pEC50 (Hepatitis C virus [5]) was 6.13.
For CN(C)CCN(C)[C@@H]1COc2ccccc2-c2c(C3CCCCC3)c3ccc(C(=O)O)cc3n2C1, the pIC50 (Hepatitis C virus [1]) was 7.46, the pEC50 (Hepatitis C virus [2]) was 6.47 and the “Ratio EC50” value (Hepatitis C virus [4]) was 3. The pEC50 (Hepatitis C virus [5]) was 5.77.
In the case of CN(C)CCO[C@@H]1COc2ccccc2-c2c(C3CCCCC3)c3ccc(C(=O)O)cc3n2C1, the pIC50 (Hepatitis C virus [1]) was 7.72, the pEC50 (Hepatitis C virus [2]) was 7.11 and the “Ratio EC50” value (Hepatitis C virus [4]) was 6. The pEC50 (Hepatitis C virus [5]) was 6.31.
Molecule CN(C)CCO[C@H]1COc2ccccc2-c2c(C3CCCCC3)c3ccc(C(=O)O)cc3n2C1 has a pIC50 (Hepatitis C virus [1]) of 7.14, a pEC50 (Hepatitis C virus [2]) of 6.36 and a pEC50 (Hepatitis C virus [5]) of 5.85.
With CC(C)N1CC2(COc3ccccc3-c3c(C4CCCCC4)c4ccc(C(=O)O)cc4n3C2)C1 the pIC50 (Hepatitis C virus [1]) was 7.52, the pEC50 (Hepatitis C virus [2]) was 6.47 and the pEC50 (Hepatitis C virus [5]) was 6.23.
Molecule CN(C)CCN1CC2(COc3ccccc3-c3c(C4CCCCC4)c4ccc(C(=O)O)cc4n3C2)C1 has a pIC50 (Hepatitis C virus [1]) of 8.40, a pEC50 (Hepatitis C virus [2]) of 7.10 and a pEC50 (Hepatitis C virus [5]) of 6.34.
O=C(O)c1ccc2c(C3CCCCC3)c3n(c2c1)CCCc1ccccc1-3 gave a pIC50 (Hepatitis C virus [1]) of 7.46 and a pEC50 (Hepatitis C virus [2]) of 4.98.
CCN(CC)C1CCN(C(=O)Cn2c(-c3ccc(Cl)cc3)c(C3CCCCC3)c3ccc(C(=O)O)cc32)CC1 showed a pIC50 (Hepatitis C virus [1]) of 7.32 and a Kp at 6 h [6] of 16.
Molecule CN(C)CCN1CCn2c(c(C3CCCCC3)c3ccc(C(=O)O)cc32)-c2ccccc2C1 has a microsomal CLint [7] of 5 µL/min/mg, a pIC50 (Hepatitis C virus [1]) of 7.57 and a Vd [8] of 5.1 L/kg. It also gave a clearance [9] of 61 mL/min/kg, an AUC [10] of 0.7 µM·h and a Cmax [11] of 200 nM. For the same molecule, the concentration at 6 h [12] was 640 nM, the microsomal CLint [13] was 26 µL/min/mg and the half-life [14] was 1.6 h. The microsomal CLint [15] was 100 µL/min/mg.
For COc1ccc2c(c1)[C@H]1[C@@H](CCN1CCN(C)C)Cn1c-2c(C2CCCCC2)c2ccc(C(=O)O)cc21, the pIC50 (Hepatitis C virus [1]) was 8.40 and the pEC50 (Hepatitis C virus [2]) was 7.54.
CN1CCN(CCN(C)C2COc3ccccc3-c3c(C4CCCCC4)c4ccc(C(=O)O)cc4n3C2)CC1 (racemic) gave a fraction unbound [3] of 0.011, a pIC50 (Hepatitis C virus [1]) of 8.10 and a pEC50 (Hepatitis C virus [2]) of 7.18. For the same molecule, the “Ratio EC50” value (Hepatitis C virus [4]) was 9 and the pEC50 (Hepatitis C virus [5]) was 6.24.
Molecule CNC1COc2ccccc2-c2c(C3CCCCC3)c3ccc(C(=O)O)cc3n2C1 (racemic) has a pIC50 (Hepatitis C virus [1]) of 7.29, a pEC50 (Hepatitis C virus [2]) of 5.99 and a pEC50 (Hepatitis C virus [5]) of 5.30.
In the case of CN(C)C1COc2ccccc2-c2c(C3CCCCC3)c3ccc(C(=O)O)cc3n2C1 (racemic), the pIC50 (Hepatitis C virus [1]) was 7.49, the pEC50 (Hepatitis C virus [2]) was 6.24 and the “Ratio EC50” value (Hepatitis C virus [4]) was 4. For the same molecule, the pEC50 (Hepatitis C virus [5]) was 5.68.
In the case of NCCNC1COc2ccccc2-c2c(C3CCCCC3)c3ccc(C(=O)O)cc3n2C1 (racemic), the pIC50 (Hepatitis C virus [1]) was 7.92, the pEC50 (Hepatitis C virus [2]) was 6.23 and the “Ratio EC50” value (Hepatitis C virus [4]) was 4. It also gave a pEC50 (Hepatitis C virus [5]) of 5.77.
Molecule CN(C)CCNC1COc2ccccc2-c2c(C3CCCCC3)c3ccc(C(=O)O)cc3n2C1 (racemic) has a microsomal CLint [7] of 5 µL/min/mg, a pIC50 (Hepatitis C virus [1]) of 7.49 and a pEC50 (Hepatitis C virus [2]) of 6.76. The Vd [8] was 3.2 L/kg, the “Ratio EC50” value (Hepatitis C virus [4]) was 4 and the clearance [9] was 21 mL/min/kg. The bioavailability [16] was 20%, the AUC [10] was 0.9 µM·h and the pEC50 (Hepatitis C virus [5]) was 6.07. For the same molecule, the Cmax [11] was 300 nM, the concentration at 6 h [12] was 1300 nM and the Kp at 6 h [6] was 21. The microsomal CLint [13] was 7 µL/min/mg, the half-life [14] was 3 h and the microsomal CLint [15] was 7 µL/min/mg.
In the case of CN(C)CCCNC1COc2ccccc2-c2c(C3CCCCC3)c3ccc(C(=O)O)cc3n2C1 (racemic), the pIC50 (Hepatitis C virus [1]) was 7.77, the pEC50 (Hepatitis C virus [2]) was 6.59 and the “Ratio EC50” value (Hepatitis C virus [4]) was 4. It also gave a pEC50 (Hepatitis C virus [5]) of 5.86.
For CN1CCC(NC2COc3ccccc3-c3c(C4CCCCC4)c4ccc(C(=O)O)cc4n3C2)CC1 (racemic), the pIC50 (Hepatitis C virus [1]) was 7.68, the pEC50 (Hepatitis C virus [2]) was 6.65 and the “Ratio EC50” value (Hepatitis C virus [4]) was 4. It also gave a pEC50 (Hepatitis C virus [5]) of 5.95.
For COCCNC1COc2ccccc2-c2c(C3CCCCC3)c3ccc(C(=O)O)cc3n2C1 (racemic), the pIC50 (Hepatitis C virus [1]) was 7.20 and the pEC50 (Hepatitis C virus [2]) was 5.61.
In the case of CN(C)C(=O)CNC1COc2ccccc2-c2c(C3CCCCC3)c3ccc(C(=O)O)cc3n2C1 (racemic), the pIC50 (Hepatitis C virus [1]) was 7.29, the pEC50 (Hepatitis C virus [2]) was 6.12 and the pEC50 (Hepatitis C virus [5]) was under 5.30.
In the case of CN(C)CC(=O)NC1COc2ccccc2-c2c(C3CCCCC3)c3ccc(C(=O)O)cc3n2C1 (racemic), the pIC50 (Hepatitis C virus [1]) was 7.33, the pEC50 (Hepatitis C virus [2]) was 6.77 and the pEC50 (Hepatitis C virus [5]) was 5.85.
Work on CN(C)CCN(C)C1COc2ccccc2-c2c(C3CCCCC3)c3ccc(C(=O)O)cc3n2C1 (racemic) yielded a fraction unbound [3] of 0.027, a pIC50 (Hepatitis C virus [1]) of 7.82 and a pEC50 (Hepatitis C virus [2]) of 7.14. It also gave a pEC50 (Hepatitis C virus [5]) of 6.50.
CN1CCN(C2COc3ccccc3-c3c(C4CCCCC4)c4ccc(C(=O)O)cc4n3C2)CC1 (racemic) gave a pIC50 (Hepatitis C virus [1]) of 8.00, a pEC50 (Hepatitis C virus [2]) of 6.92 and a pEC50 (Hepatitis C virus [5]) of 6.44.
For CNCCN(C)C1COc2ccccc2-c2c(C3CCCCC3)c3ccc(C(=O)O)cc3n2C1 (racemic), the pIC50 (Hepatitis C virus [1]) was 8.05, the pEC50 (Hepatitis C virus [2]) was 7.08 and the pEC50 (Hepatitis C virus [5]) was 6.26.
Molecule CN(CCN1CCCC1)C1COc2ccccc2-c2c(C3CCCCC3)c3ccc(C(=O)O)cc3n2C1 (racemic) has a pIC50 (Hepatitis C virus [1]) of 7.96, a pEC50 (Hepatitis C virus [2]) of 7.00 and a pEC50 (Hepatitis C virus [5]) of 6.47.
In the case of CN(CCN1CCOCC1)C1COc2ccccc2-c2c(C3CCCCC3)c3ccc(C(=O)O)cc3n2C1 (racemic), the pIC50 (Hepatitis C virus [1]) was 8.00, the pEC50 (Hepatitis C virus [2]) was 7.05 and the pEC50 (Hepatitis C virus [5]) was 6.51.
In the case of CCN(CCN(C)C)C1COc2ccccc2-c2c(C3CCCCC3)c3ccc(C(=O)O)cc3n2C1 (racemic), the pIC50 (Hepatitis C virus [1]) was 7.96, the pEC50 (Hepatitis C virus [2]) was 6.82 and the “Ratio EC50” value (Hepatitis C virus [4]) was 7. It also gave a pEC50 (Hepatitis C virus [5]) of 5.99.
With CC(C)N(CCN(C)C)C1COc2ccccc2-c2c(C3CCCCC3)c3ccc(C(=O)O)cc3n2C1 (racemic) the pIC50 (Hepatitis C virus [1]) was 7.47, the pEC50 (Hepatitis C virus [2]) was 6.86 and the “Ratio EC50” value (Hepatitis C virus [4]) was 7. The pEC50 (Hepatitis C virus [5]) was 5.92.
